Compound activity deposited in PubChem by several laboratories.
A selection: hits, their analogues and other compounds. The true share with any hit is near 5.3%.
CSC inhib: cancer stem cell viability inhibitors, primary screen, luminescence; 300,000 compounds, 1.1% hits; AID 2717, 2010; inhibition, % at 7.5 µM; cancer stem cell-like cells viability; in the data active = inhibition above about 75%; tested in HMLE shEcad cells
Calb FLC: C. albicans growth inhibition with fluconazole, primary screen, CaCi-2 strain, Alamar Blue fluorescence; C. albicans CaCi-2 (fluconazole-resistant clinical isolate) + fluconazole, 48 h; growth inhibition, % (concentration not given with the values); 300,000 compounds, 0.57% hits;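 active = growth inhibition above about 58% in most replicates, limit read from the data, passing the limit was not always enough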;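 note: all wells also contain fluconazole at 8 µg/ml as a sub-toxic cotreatment; 0% = median of DMSO wells and 100% = median of geldanamycin control wells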
Mdm2-MdmX inh: inhibitors of human Mdm2-MdmX association, primary screen, cell-based, luminescence, split luciferase, SaOS-2, uHTS; inhibition, % at 8 µM; 330,000 compounds, 3% hits; AID 485346, 2010; SaOS-2 split-luciferase Mdm2/MdmX complementation;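 active = inhibition of at least 50% at 8 µM in the primary screen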
Target sequence (O15151 whole entry, looked up): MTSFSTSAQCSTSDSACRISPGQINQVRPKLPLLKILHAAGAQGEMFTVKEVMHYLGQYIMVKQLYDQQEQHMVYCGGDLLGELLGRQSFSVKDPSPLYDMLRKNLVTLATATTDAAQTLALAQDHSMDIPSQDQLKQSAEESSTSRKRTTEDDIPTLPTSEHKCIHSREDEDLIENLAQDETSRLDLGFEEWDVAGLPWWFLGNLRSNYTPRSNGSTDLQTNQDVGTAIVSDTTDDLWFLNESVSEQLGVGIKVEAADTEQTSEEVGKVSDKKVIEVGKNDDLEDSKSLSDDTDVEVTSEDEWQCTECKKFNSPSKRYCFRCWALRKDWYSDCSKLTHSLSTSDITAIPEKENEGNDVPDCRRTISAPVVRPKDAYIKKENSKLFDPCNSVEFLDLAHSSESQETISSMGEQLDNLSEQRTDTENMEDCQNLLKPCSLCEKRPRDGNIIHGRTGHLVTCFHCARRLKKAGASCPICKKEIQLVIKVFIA
Target sequence (Q00987 whole entry, looked up): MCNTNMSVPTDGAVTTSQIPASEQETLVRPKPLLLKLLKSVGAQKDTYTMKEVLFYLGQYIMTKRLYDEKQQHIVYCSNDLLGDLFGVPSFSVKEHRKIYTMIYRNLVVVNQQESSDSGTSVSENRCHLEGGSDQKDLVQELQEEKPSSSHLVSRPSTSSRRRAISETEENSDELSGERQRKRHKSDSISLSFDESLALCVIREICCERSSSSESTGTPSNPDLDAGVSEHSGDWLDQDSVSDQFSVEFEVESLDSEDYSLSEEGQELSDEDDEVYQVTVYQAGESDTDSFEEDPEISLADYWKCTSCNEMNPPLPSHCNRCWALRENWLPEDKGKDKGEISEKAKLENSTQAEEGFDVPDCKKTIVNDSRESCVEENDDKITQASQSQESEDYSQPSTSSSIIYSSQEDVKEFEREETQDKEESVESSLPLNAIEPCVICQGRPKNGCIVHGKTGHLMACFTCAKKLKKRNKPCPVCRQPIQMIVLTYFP
NALP3 yeast inh: NALP3 inflammasome inhibitors in reconstituted yeast, primary screen, luminescence, uHTS. AID 2825, 2010. Yeast reconstituted NLRP3/ASC/caspase-1, beta-gal luminescence, 24 h. 330,000 compounds, 0.39% hits. inhibition, % at 10 µM;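 active = inhibition of 50% or more; inactive = inhibition below 50%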;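 note: plate controls were induced DMSO wells for no effect and uninduced yeast grown without galactose for full effect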
Beta cell apopt: inhibitors of cytokine-induced beta cell apoptosis, primary screen, luminescence; protection from apoptosis, % (test concentration not listed); 300,000 compounds, 0.8% hits; INS-1E cytokine-induced death, ATP luminescence, 48 h; percent of positive-control rescue, neutral wells zero;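 active = Every replicate reaches about 75%, or at least half do and their mean reaches it too, limit read from the data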;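 note: 0% = cytokine-treated negative control wells and 100% = positive control rescue; higher means more ATP so stronger rescue from cytokine killing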
T cruzi inh: inhibitors of intracellular T. cruzi growth, primary screen, luminescence, NIH3T3 host cells. T. cruzi beta-gal in NIH3T3, 90 h. inhibition, % (concentration not given with the values). 300,000 compounds, 1.4% hits;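 active = mean inhibition across valid replicates above about 55%, limit read from the data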;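 note: signal also drops with host cell toxicity which is not excluded here; 0% = plate median of DMSO wells and 100% = zero luminescence signal; higher percent means less beta-gal luminescence so fewer parasites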
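assay system = mouse NIH/3T3 fibroblasts infected with β-gal-expressing T. cruzi Tulahuen C4 | input = 5,000 NIH/3T3 host cells per well | buffer or medium = DMEM plus 2% FBS | timing = 3 h host attachment, then at least 90 h co-culture | measured by = GalScreen luminescence, 60 min | evaluation = luminescence reflecting intracellular parasite burden, expressed as percent inhibition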
Mdm2-MdmX conf: Mdm2-MdmX complex disruptors, retested hits, confirmation, luminescence, single concentration. shares compounds with Mdm2-MdmX inh. Mdm2-MdmX binding, luminescent assay. inhibition, % at 8 µM. 10,000 compounds, 55% hits. AID 489028, 2010; in the data active = inhibition above about 40%
Full FLuc ctr: full-length luciferase signal inhibition, confirmation, counter-screen for Mdm2/MdmX interaction inhibitor project, cell-based, single concentration, SaOS-2 | AID 504607, 2011 | inhibition, % at 8 µM | shares compounds with Mdm2-MdmX inh | 6,200 compounds, 77% hits | SaOS-2 full-length luciferase counterscreen, luminescence;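 active = mean inhibition at 8 µM reaching about 37%, which flags the compound as non-specific, limit read from the data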;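 note: p53-null SaOS-2 cells with luciferase driven by a doxycycline-inducible promoter; compound on cells about two nights before reading with doxycycline added after day one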
Starred values were filed as active, the others as inactive.

For COc1ccc(-c2csc(NC(CO)c3nc4ccccc4n3Cc3ccc(C)cc3)n2)cc1 (centres undefined) the results were CSC inhib 16.8, Calb FLC 8.6, Mdm2-MdmX inh 1.6, NALP3 yeast inh 5.7, Beta cell apopt -2.6 and T cruzi inh 22.5.
For Nc1nonc1-n1nnc(C(=O)N/N=C/c2ccc(OCc3ccccc3)cc2)c1CNc1ccccc1 the results were CSC inhib 12.8, Calb FLC 11.7, Mdm2-MdmX inh 77.4*, NALP3 yeast inh 14.2, Beta cell apopt 5.0, T cruzi inh -24.2 and Mdm2-MdmX conf 10.5.
`O=C(Nc1nccs1)c1cc(-c2ccccn2)nc2c(Cl)cccc12` gave CSC inhib 6.7, Calb FLC 4.0, Mdm2-MdmX inh 77.9*, NALP3 yeast inh 46.4, Beta cell apopt 4.4, T cruzi inh -18.2 and Mdm2-MdmX conf 24.9.
For O=C(/C=C/Sc1ccccc1)c1ccccc1 the results were CSC inhib 49.1, Calb FLC 22.2, Mdm2-MdmX inh 52.4*, NALP3 yeast inh 37.6, Beta cell apopt -1.4, T cruzi inh 23.7 and Mdm2-MdmX conf -14.8.
Screening CC(C)(CN1CCNCC1)NS(=O)(=O)c1ccc(Cl)cc1 returned Mdm2-MdmX inh 61.0*, NALP3 yeast inh 17.1, Beta cell apopt 7.8 and Mdm2-MdmX conf 24.6.
For FC(F)(F)c1ccc(C2[C@H]3CN(Cc4ccc(-c5ccccc5)cc4)[C@H](c4ccccc4)C34CC2(c2cccnc2)C4)cc1 (some centres undefined) the results were CSC inhib 20.3, Calb FLC -5.3, Mdm2-MdmX inh 53.5*, NALP3 yeast inh 29.6, Beta cell apopt 6.0, T cruzi inh 24.2, Mdm2-MdmX conf 38.3 and Full FLuc ctr 58.5*.
Brc1ccc2ncnc(Nc3cccc4ccccc34)c2c1 was read as CSC inhib 40.1, Calb FLC inconclusive, Mdm2-MdmX inh 60.6*, NALP3 yeast inh 43.2, Beta cell apopt -7.6, T cruzi inh -5.0, Mdm2-MdmX conf 41.5* and Full FLuc ctr 52.7*.
Screening Nc1nc2c(s1)CCCCCCCCCC2 returned CSC inhib -12.8, Calb FLC -8.3, Mdm2-MdmX inh 15.5, NALP3 yeast inh 18.6, Beta cell apopt -8.5 and T cruzi inh 3.8.
Screening CCCC1Cc2c(sc(NC(=S)NC(=O)c3ccccc3)c2C#N)CO1 (centres undefined) returned CSC inhib -1.0, Calb FLC -14.9, Mdm2-MdmX inh 15.9, NALP3 yeast inh 8.1, Beta cell apopt 6.6 and T cruzi inh 8.6.
Cc1nnc2ccc(N3CCN(C(=O)c4ccccc4)CC3)nn12 was read as CSC inhib -15.5, Calb FLC 2.1, Mdm2-MdmX inh 0.0, NALP3 yeast inh 14.3, Beta cell apopt -13.0 and T cruzi inh 1.4.
Screening COc1ccc2nc3cc(Cl)ccc3c(Nc3cc(C(C)C)c(O)cc3C)c2c1 returned CSC inhib 103.3*, Calb FLC 18.9, Mdm2-MdmX inh 94.3*, NALP3 yeast inh 35.6, Beta cell apopt 113.8*, T cruzi inh 42.8, Mdm2-MdmX conf 64.0* and Full FLuc ctr 64.1*.
For N#CC1=C(N)C(C#N)(C#N)C(c2cccnc2)C2CC(c3ccccc3)CC=C12 (centres undefined) the results were CSC inhib 6.8, Calb FLC 44.1, Mdm2-MdmX inh 62.0*, NALP3 yeast inh 17.8, Beta cell apopt -4.9, T cruzi inh -2.9, Mdm2-MdmX conf 61.3* and Full FLuc ctr 23.1.
COc1ccc(OC)c(S(=O)(=O)Nc2ccc(C)c(C)c2)c1 was read as CSC inhib -7.7, Calb FLC -9.7, Mdm2-MdmX inh -6.8, NALP3 yeast inh 14.0, Beta cell apopt -3.7 and T cruzi inh 9.3.
CCc1nnc(NS(=O)(=O)c2ccc(NC(=O)c3cccc(Cl)c3)cc2)s1 was read as CSC inhib -14.1, Calb FLC -8.3, Mdm2-MdmX inh 15.5, NALP3 yeast inh -11.3, Beta cell apopt -1.9 and T cruzi inh 7.6.
For O=C(Nc1ccc2nc3n(c(=O)c2c1)CCCCC3)c1ccccc1[N+](=O)[O-] the results were CSC inhib -9.2, Calb FLC -1.3, Mdm2-MdmX inh -0.1, NALP3 yeast inh 8.9, Beta cell apopt -3.6 and T cruzi inh -3.3.
For CCCNC(=O)c1ccc2c(=O)c(O)c(-c3ccc(OC)cc3)[nH]c2c1 the results were CSC inhib 29.2, Calb FLC 81.6*, Mdm2-MdmX inh 50.2*, NALP3 yeast inh 5.9, Beta cell apopt 0.0, T cruzi inh -31.5 and Mdm2-MdmX conf 13.6.
For CC(NC(=O)CNC(=O)OCc1ccccc1)C(=O)N1CC(O)CC1C(=O)OCc1ccccc1 (centres undefined) the results were CSC inhib -16.1, Calb FLC 4.5, Mdm2-MdmX inh 29.9, NALP3 yeast inh 0.0, Beta cell apopt 0.1 and T cruzi inh -1.8.
For Cc1c(Cl)ccc2c(C(=O)NCCN3CCCCC3)cc(-c3ccccn3)nc12 the results were CSC inhib 18.9, Calb FLC 13.9, Mdm2-MdmX inh 50.0, NALP3 yeast inh 2.8, Beta cell apopt 11.3, T cruzi inh -6.9, Mdm2-MdmX conf 34.0 and Full FLuc ctr 60.6*.
COC(=O)C1=C(C)N(CC2CC2)C(=NCc2cccc(C(F)(F)F)c2)N[C@H]1c1ccccc1 was read as CSC inhib 6.3, Mdm2-MdmX inh 53.5*, NALP3 yeast inh 23.6, Beta cell apopt -4.7 and Mdm2-MdmX conf 23.6.
COC(=O)C1=C(C)N(Cc2ccccc2)C(=NCc2cccc(C(F)(F)F)c2)N[C@H]1c1cccc(F)c1 was read as CSC inhib 110.5*, Calb FLC inconclusive, Mdm2-MdmX inh 95.3*, NALP3 yeast inh 14.3, Beta cell apopt 111.3*, T cruzi inh 45.2, Mdm2-MdmX conf 72.5* and Full FLuc ctr 39.8*.
`COc1cc(/C=C2/OC(=O)c3cc([N+](=O)[O-])ccc32)cc(OC)c1OC` gave CSC inhib 1.8, Calb FLC -10.3, Mdm2-MdmX inh 67.2*, NALP3 yeast inh -3.5, Beta cell apopt -0.5, T cruzi inh -12.2 and Mdm2-MdmX conf 0.0.
For CCN1C(=O)[C@H]2[C@@H](c3ccc(-c4cccc(Cl)c4)cc3)N[C@@](CC(C)C)(C(=O)OC)[C@H]2C1=O the results were Mdm2-MdmX inh 52.2*, NALP3 yeast inh 21.5, Beta cell apopt 10.4 and Mdm2-MdmX conf 22.1.
Screening CSc1ccccc1-c1nnc(-c2ccccc2)o1 returned Calb FLC -2.1, Mdm2-MdmX inh -103.6, NALP3 yeast inh 17.9, Beta cell apopt 3.6 and T cruzi inh -3.2.
